In ChEMBL document CHEMBL1132999, “Synthesis and oral antitumor activity of tetrakis(carboxylato)platinum(IV) complexes” (J Med Chem, 2000):

Legend:
L1210 = assay: in vitro antitumor activity (cytotoxicity) against the murine leukemia L1210 cell; type: functional, cell-based; settings: Mus musculus
Mus musculus [1] = assay: antitumor activity (survival) by the oral administration of 150 mg/kg scheduled treatment (Q1D x 5) in BDF1 mice inoculated with L1210 leukemia; type: functional, organism-based; set-up: dose 150 mg/kg; settings: at 150 mg/kg
Summary of the method: (§1)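 BDF1 mice inoculated with L1210 leukaemia and fasted before dosing. Complexes suspended in 0.2 mL 0.5% Tween 80 and given by stomach catheter on days 1-5 (Q1D × 5). Activity expressed as T/C (%), the ratio of mean survival time (days) of treated versus control mice.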

[2] = Partition coefficient (logP); type: physicochemical; settings: octanol/water
Mus musculus [3] = assay: antitumor activity (survival) by the oral administration of 100 mg/kg scheduled treatment (Q1D x 5) in BDF1 mice inoculated with L1210 leukemia; type: functional, organism-based; set-up: dose 100 mg/kg; settings: at 100 mg/kg; summary of the method: as §1
Mus musculus [4] = assay: antitumor activity (survival) by the oral administration of 150 mg/kg scheduled treatment (Q1D x 5) in BDF1 mice inoculated with L1210 leukemia; toxic; type: functional, organism-based; set-up: dose 150 mg/kg; summary of the method: as §1

| Substance | ED50 (L1210) [µM] | T/C (Mus musculus [1]) [%] | logP [2] | also measured |
| --- | --- | --- | --- | --- |
| [Pt(O2CC5H11)4(dach)]dach : trans-(+/-)-1,2-diaminocyclohexane [listing 1 of 2 here] | > 50 | 98.9 |  |  |
| [Pt(OH)4(dach)]dach | 32.6 | 112 |  |  |
| [Pt(O2CC4H9)4(dach)]dach : trans-(+/-)-1,2-diaminocyclohexane [listing 1 of 2 here] | > 50 | 107 |  |  |
| [Pt(O2CC4H9)4(dach)]dach : trans-(+/-)-1,2-diaminocyclohexane [listing 2 of 2 here] |  |  | 2.54 |  |
| [Pt(O2CCH3)4(dach)]dach [listing 1 of 2 here] |  |  | -1.59 |  |
| [Pt(O2CC3H7)4(dach)]dach : trans-(+/-)-1,2-diaminocyclohexane [listing 1 of 2 here] |  |  | 1.54 |  |
| [Pt(O2CC5H11)4(dach)]dach : trans-(+/-)-1,2-diaminocyclohexane [listing 2 of 2 here] |  |  | 3.03 |  |
| [Pt(O2CCH3)4(dach)]dach [listing 2 of 2 here] | 25.8 | 100 |  |  |
| [Pt(O2CC3H7)4(dach)]dach : trans-(+/-)-1,2-diaminocyclohexane [listing 2 of 2 here] | 6.2 |  |  | T/C (Mus musculus [3]): 108%; T/C (Mus musculus [4]): Toxic |
